How the values were obtained:
[1] = Prodrug activation in C57Bl/6 mouse brain assessed as sobetirome level at 1.5 umol/kg, ip after 1 hr by LC-MS/MS analysis; assay type: organism-based; settings: in vivo
Summary of the method: (§1)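 Single i.p. dose of 1.5 μmol/kg in 50% DMSO/saline to male C57Bl/6 mice (8–10 wk), n = 3. Agents were given as amide-rearranged isomers where rearrangement occurs. Whole brain and blood were taken at 1 h. Sobetirome was measured by LC-MS/MS with d6-sobetirome internal standard, and the brain/serum ratio was calculated. Values are mean with SEM.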

[2] = Ratio of drug level in C57Bl/6 mouse brain to serum assessed as sobetirome level at 1.5 umol/kg, ip after 1 hr by LC-MS/MS analysis; assay type: ADME, organism-based; summary of the method: as §1
[3] = Ratio of AUC (0 to t) in C57Bl/6 mouse brain to serum at 1.5 umol/kg, ip by LC-MS/MS analysis; assay type: ADME, organism-based; settings: read-out: Ratio AUC
Summary of the method: (§2)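 Male C57Bl/6 mice (8–10 wk) given a single i.p. dose of 1.5 μmol/kg in 50% DMSO/saline. Three mice per time point were killed at 0.25, 0.5, 1, 2, 4 and 8 h. Brain, liver, heart and kidney were homogenized with d6-sobetirome internal standard and acetonitrile-extracted, as was serum. Sobetirome was quantified by negative-ESI LC-MS/MS on C18. AUC0→t was computed over 8 h.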

[4] = Elimination half life in C57Bl/6 mouse at 3.05 umol/kg, iv by LC-MS/MS analysis; assay type: ADME, organism-based; settings: in vivo, read-out: beta t1/2 (converted)
Summary of the method: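 C57Bl/6 mice, n = 3 per cohort, dosed i.v. by tail vein at 3.05 μmol/kg or by oral gavage at 30.5 μmol/kg in 50% DMSO/saline. Serial serum samples were taken (i.v.: 5 min–8 h; p.o.: 10 min–8 h). Prodrug and sobetirome were quantified by LC-MS/MS. %F = (AUCp.o./AUCi.v.)·(dosei.v./dosep.o.)·100. t½ came from the log-concentration slope of the last five i.v. time points.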

Mus musculus [5] = test: Upregulation of Hr expression levels in ip dosed mouse brain for 7 days measured after 2 hrs post last dose by […] green dye-based qPCR analysis; assay type: functional
Summary of the method: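 Mice, n = 3 per dose, received six i.p. doses in 1:1 saline/DMSO. Brains were collected 2 h post-injection. RNA was extracted with Trizol and a column kit with DNase treatment, and cDNA was diluted two-fold. Hairless was measured by qPCR, normalized to GAPDH, by comparative CT. ED50 ± SEM came from a sigmoidal dose–response fit. Run in triplicate.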

[6] = AUC (0 to t) in C57Bl/6 mouse brain assessed as sobetirome level at 1.5 umol/kg, ip by LC-MS/MS analysis; assay type: ADME, organism-based; settings: in vivo; summary of the method: as §2
[7] = AUC (0 to t) in C57Bl/6 mouse serum assessed as sobetirome level at 1.5 umol/kg, ip by LC-MS/MS analysis; assay type: ADME, organism-based; settings: in vivo; summary of the method: as §2
[8] = AUC (0 to t) in C57Bl/6 mouse liver assessed as sobetirome level at 1.5 umol/kg, ip by LC-MS/MS analysis; assay type: ADME, organism-based; settings: in vivo; summary of the method: as §2
[9] = AUC (0 to t) in C57Bl/6 mouse heart assessed as sobetirome level at 1.5 umol/kg, ip by LC-MS/MS analysis; assay type: ADME, organism-based; settings: in vivo; summary of the method: as §2
[10] = AUC (0 to t) in C57Bl/6 mouse kidney assessed as sobetirome level at 1.5 umol/kg, ip by LC-MS/MS analysis; assay type: ADME, organism-based; settings: in vivo; summary of the method: as §2
Mus musculus [11] = test: Oral bioavailability in C57Bl/6 mouse at 30.5 umol/kg administered via oral gavage by LC-MS/MS analysis; settings: in vivo
Mus musculus [12] = test: Total oral bioavailability in C57Bl/6 mouse assessed as sobetirome level at 30.5 umol/kg administered via oral gavage by LC-MS/MS analysis; settings: in vivo
[13] = Drug uptake in C57Bl/6 mouse brain at 1.5 umol/kg, ip after 1 hr by LC-MS/MS analysis; assay type: ADME, organism-based; settings: read-out: Drug uptake; summary of the method: as §1
[14] = Ratio of drug level in C57Bl/6 mouse brain to serum at 1.5 umol/kg, ip after 1 hr by LC-MS/MS analysis; assay type: ADME, organism-based
Summary of the method: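 Male C57Bl/6 mice, 8–10 weeks old, given one i.p. dose of 1.5 μmol/kg in 50% DMSO/saline. Whole brain and blood taken 1 h later; serum obtained from blood clotted on ice ≥30 min and spun at 7,500 × g for 15 min. d6-sobetirome internal standard added, acetonitrile extraction, sobetirome quantified by negative-ESI LC-MS/MS. Mean of n = 3 mice, SEM.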

[15] = AUC (0 to t) in C57Bl/6 mouse brain at 1.5 umol/kg, ip by LC-MS/MS analysis; assay type: ADME, organism-based; settings: in vivo; summary of the method: as §2
[16] = AUC (0 to t) in C57Bl/6 mouse serum at 1.5 umol/kg, ip by LC-MS/MS analysis; assay type: ADME, organism-based; settings: in vivo; summary of the method: as §2
[17] = AUC (0 to t) in C57Bl/6 mouse liver at 1.5 umol/kg, ip by LC-MS/MS analysis; assay type: ADME, organism-based; settings: in vivo; summary of the method: as §2
[18] = AUC (0 to t) in C57Bl/6 mouse heart at 1.5 umol/kg, ip by LC-MS/MS analysis; assay type: ADME, organism-based; settings: in vivo; summary of the method: as §2
[19] = AUC (0 to t) in C57Bl/6 mouse kidney at 1.5 umol/kg, ip by LC-MS/MS analysis; assay type: ADME, organism-based; settings: in vivo; summary of the method: as §2

## Cc1cc(OCC(=O)O[C@@H](C)CN)cc(C)c1Cc1ccc(O)c(C(C)C)c1
[1]
  Activity: 8.26 ng/g
[2]
  Ratio: 0.47
[3]
  Kp: 0.13
[4]
  half-life: 418 min
Mus musculus [5]
  Activity: Dose-dependent effect
  ED50: 1 µmol/kg
[6]
  AUCt: 17.2 ng·h/g
[7]
  AUCt: 136.5 ng·h/g
[8]
  AUCt: 1017 ng·h/g
[9]
  AUCt: 57.2 ng·h/g
[10]
  AUCt: 283.8 ng·h/g
Mus musculus [11]
  F: 36%
Mus musculus [12]
  F: 56%

## Cc1cc(OCC(=O)OC2(C(F)(F)F)CNC2)cc(C)c1Cc1ccc(O)c(C(C)C)c1
[1]
  Activity: 5.14 ng/g
[2]
  Ratio: 0.13

## Cc1cc(OCC(=O)OC(C)(C)CN)cc(C)c1Cc1ccc(O)c(C(C)C)c1
[1]
  Activity: 0.4 ng/g
[2]
  Ratio: 1.22

## Cc1cc(OCC(=O)O)cc(C)c1Cc1ccc(O)c(C(C)C)c1 [SOBETIROME]
[13]
  concentration at 1 h: 2.32 ng/g
[14]
  Kp at 1 h: 0.037
[15]
  AUCt: 9.9 ng·h/g
[16]
  AUCt: 472.6 ng·h/g
[17]
  AUCt: 2235 ng·h/g
[18]
  AUCt: 180.3 ng·h/g
[19]
  AUCt: 686.8 ng·h/g
[3]
  Kp: 0.02
[4]
  half-life: 427 min
Mus musculus [5]
  Activity: Dose-dependent effect
  ED50: 1.8 µmol/kg
Mus musculus [11]
  F: 92%

## CNCC(OC(=O)COc1cc(C)c(Cc2ccc(O)c(C(C)C)c2)c(C)c1)C(C)C (configuration not stated)
[1]
  Activity: 1.79 ng/g
[2]
  Ratio: 0.024

## Cc1cc(OCC(=O)OCCN)cc(C)c1Cc1ccc(O)c(C(C)C)c1
[1]
  Activity: 4.92 ng/g
[2]
  Ratio: 0.066

## CNCCOC(=O)COc1cc(C)c(Cc2ccc(O)c(C(C)C)c2)c(C)c1
[1]
  Activity: 6.33 ng/g
[2]
  Ratio: 0.21

## CCC(CN)OC(=O)COc1cc(C)c(Cc2ccc(O)c(C(C)C)c2)c(C)c1 (configuration not stated)
[1]
  Activity: 4.26 ng/g
[2]
  Ratio: 0.41

## Cc1cc(OCC(=O)O[C@H](C)CN)cc(C)c1Cc1ccc(O)c(C(C)C)c1
[1]
  Activity: 8.12 ng/g
[2]
  Ratio: 0.19

## Cc1cc(OCC(=O)OC(CN)C(C)C)cc(C)c1Cc1ccc(O)c(C(C)C)c1 (configuration not stated)
[1]
  Activity: 3.38 ng/g
[2]
  Ratio: 0.045

## Cc1cc(OCC(=O)OC(CN)C(F)(F)F)cc(C)c1Cc1ccc(O)c(C(C)C)c1 (configuration not stated)
[1]
  Activity: 5.23 ng/g
[2]
  Ratio: 0.2

## Cc1cc(OCC(=O)OC(C)CNC(C)C)cc(C)c1Cc1ccc(O)c(C(C)C)c1 (configuration not stated)
[1]
  Activity: 0.48 ng/g
[2]
  Ratio: 0.23

## Cc1cc(OCC(=O)OC(C)CN)cc(C)c1Cc1ccc(O)c(C(C)C)c1 (configuration not stated)
[1]
  Activity: 5.92 ng/g
[2]
  Ratio: 0.21

## Cc1cc(OCC(=O)NC[C@H](C)O)cc(C)c1Cc1ccc(O)c(C(C)C)c1
[1]
  Drug metabolism: Metabolite_Detected

## CNCC(C)OC(=O)COc1cc(C)c(Cc2ccc(O)c(C(C)C)c2)c(C)c1 (configuration not stated)
[1]
  Activity: 5.12 ng/g
[2]
  Ratio: 0.23

## Cc1cc(OCC(=O)OC(C)CCN)cc(C)c1Cc1ccc(O)c(C(C)C)c1 (configuration not stated)
[1]
  Activity: 4.46 ng/g
[2]
  Ratio: 0.33
